ChEMBL document CHEMBL3297685, “Carbonic anhydrase inhibitors: Synthesis, molecular docking, cytotoxic and inhibition of the human carbonic anhydrase isoforms I, II, IX, XII with novel benzenesulfonamides incorporating pyrrole, pyrrolopyrimidine and fused pyrrolopyrimidine moieties” (Bioorg Med Chem, 2014)

Columns and labels:
MCF7 [1] = experiment: Cytotoxicity against human MCF7 cells assessed as reduction in cell survival after 48 hrs by MTT assay; conditions: MCF7, 48 h
Carbonic anhydrase 9 = Carbonic anhydrase 9 (Homo sapiens, UniProt Q16790); experiment: Inhibition of human recombinant carbonic anhydrase 9 preincubated for 15 mins by stopped-flow CO2 hydrase assay
MCF7 [2] = experiment: Cytotoxicity against human MCF7 cells assessed as cell survival at 50 uM after 48 hrs by […]; assay type: functional; conditions: MCF7, 48 h, read-out: Survival
Summary of the method: (§1)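 MCF-7 human breast tumour cells seeded at 10^4 cells/well and left 24 h to attach. Compounds in DMSO added at 10, 25, 50 or 100 µM, triplicate wells per concentration, 48 h at 37 °C, 5% CO2. Cells fixed and stained 30 min with 0.4% SRB in 1% acetic acid, bound dye recovered in Tris-EDTA, absorbance read. Surviving fraction reported.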

MCF7 [3] = experiment: Cytotoxicity against human MCF7 cells assessed as cell survival at 100 uM after 48 hrs by SRB assay; conditions: MCF7, 48 h, read-out: Survival
MCF7 [4] = experiment: Cytotoxicity against human MCF7 cells assessed as cell survival at 10 uM after 48 hrs by […]; assay type: functional; conditions: MCF7, 48 h, read-out: Survival; summary of the method: as §1
MCF7 [5] = experiment: Cytotoxicity against human MCF7 cells assessed as cell survival at 25 uM after 48 hrs by […]; assay type: functional; conditions: MCF7, 48 h, read-out: Survival; summary of the method: as §1

| Structure (SMILES) | IC50 (MCF7 [1]) [µM] | Ki (Carbonic anhydrase 9) [µM] | viability at 50 µM (MCF7 [2]) [%] | viability at 100 µM (MCF7 [3]) [%] | viability at 10 µM (MCF7 [4]) [%] | viability at 25 µM (MCF7 [5]) [%] |
| --- | --- | --- | --- | --- | --- | --- |
| C/C(CC(=O)c1ccccc1)=N/n1cnc2c(c(-c3ccc(Br)cc3)cn2-c2ccc(S(N)(=O)=O)cc2)c1=N | 7.84 | 0.0028 | 25.1 | 30.1 | 38.1 | 33.3 |
| CC1=NN2C=Nc3c(c(-c4ccc(Br)cc4)cn3-c3ccc(S(N)(=O)=O)cc3)C2=NC(c2ccccc2)=C1 | 7.29 | 0.0036 | 27.7 | 28 | 30.3 | 30.6 |
| N#Cc1c(-c2ccc(Br)cc2)cn(-c2ccc(S(N)(=O)=O)cc2)c1N | 7.56 | 0.0063 | 23.3 | 25.5 | 32.7 | 27.3 |
| CCO/C=N/c1c(C#N)c(-c2ccc(Br)cc2)cn1-c1ccc(S(N)(=O)=O)cc1 | 7.56 | 0.0039 | 24.6 | 25.6 | 34 | 29.4 |
| N=c1c2c(-c3ccc(Br)cc3)cn(-c3ccc(S(N)(=O)=O)cc3)c2ncn1N | 7.29 | 0.0027 | 22.7 | 26.8 | 33 | 30.9 |
| N#Cc1c(N)nn2cnc3c(c(-c4ccc(Br)cc4)cn3-c3ccc(S(N)(=O)=O)cc3)c12 | 7.56 | 0.0024 | 21.3 | 22.1 | 34.7 | 29.2 |
| CCOC(=O)c1nc2c3c(-c4ccc(Br)cc4)cn(-c4ccc(S(N)(=O)=O)cc4)c3ncn2n1 | 7.29 | 0.0027 | 27.4 | 30.9 | 30.5 | 28.1 |
| CCOC(=O)Cc1nc2c3c(-c4ccc(Br)cc4)cn(-c4ccc(S(N)(=O)=O)cc4)c3ncn2n1 | 8.94 | 0.003 | 34.8 | 33.5 | 42.6 | 41 |
| CC(=O)Cc1nc2c3c(-c4ccc(Br)cc4)cn(-c4ccc(S(N)(=O)=O)cc4)c3ncn2n1 | 8.94 | 0.0031 | 36.5 | 35 | 40 | 39.9 |
| CCOC(=O)n1c(=O)nc2c3c(-c4ccc(Br)cc4)cn(-c4ccc(S(N)(=O)=O)cc4)c3ncn21 | 7.56 | 0.0026 | 23.2 | 21.6 | 36.1 | 31.1 |
| NS(=O)(=O)c1ccc(-n2cc(-c3ccc(Br)cc3)c3c2ncn2nnnc32)cc1 | 7.84 | – | 25.4 | 21.6 | 34.8 | 29.4 |
| NS(=O)(=O)c1ccc(-n2cc(-c3ccc(Br)cc3)c3c2N=CN2NC(=O)CN=C32)cc1 | 8.11 | – | 33.7 | 36.2 | 39.3 | 35.8 |
| NS(=O)(=O)c1ccc(-n2cc(-c3ccc(Br)cc3)c3c2ncn2[nH]c(=O)c(=O)nc32)cc1 | 8.66 | 0.325 | 35 | 35.8 | 43.6 | 36.6 |
| CC1=CC(C)=NN2C=Nc3c(c(-c4ccc(Br)cc4)cn3-c3ccc(S(N)(=O)=O)cc3)C2=N1 | 7.84 | 0.0496 | 33.2 | 37.5 | 38 | 28.5 |
| N#CC1=C(N)N=C2c3c(-c4ccc(Br)cc4)cn(-c4ccc(S(N)(=O)=O)cc4)c3N=CN2N=C1 | 8.11 | 0.0031 | 40.1 | 37.9 | 38.2 | 38 |
| CCOC(=O)C1=C(N)N=C2c3c(-c4ccc(Br)cc4)cn(-c4ccc(S(N)(=O)=O)cc4)c3N=CN2N=C1 | 7.84 | 0.003 | 35.3 | 39.1 | 37.2 | 37.7 |
| NS(=O)(=O)c1ccc(-n2cc(-c3ccc(Br)cc3)c3c2ncn2nc4c5ccccc5nc-4nc32)cc1 | 7.84 | – | 31.5 | 38.1 | 34.7 | 33.8 |
| CC(=O)N1C(=O)/C(=N\n2cnc3c(c(-c4ccc(Br)cc4)cn3-c3ccc(S(N)(=O)=O)cc3)c2=N)c2ccccc21 | 7.56 | – | 25.9 | 32.6 | 34.2 | 28.7 |
| COc1cccc2c1C(=O)c1c(O)c3c(c(O)c1C2=O)C[C@@](O)(C(=O)CO)C[C@@H]3O[C@H]1C[C@H](N)[C@H](O)[C@H](C)O1 [DOXORUBICIN] | – | – | 25.1 | 26.6 | 31.4 | 30.9 |
